The target in data set [1] is cGMP-dependent 3',5'-cyclic phosphodiesterase (Homo sapiens, UniProt O00408). Description: Inhibition of PDE2 (unknown origin) using [3H]cAMP or [3H]cGMP as substrate measured after 30 mins by liquid scintillation counting method.
A further data set addresses Phosphodiesterase 1 (Homo sapiens, UniProt P54750+Q01064+Q14123). Put plainly: Inhibition of PDE1 (unknown origin) using [3H]cAMP or [3H]cGMP as substrate measured after 30 mins by liquid scintillation counting method. The data set is classed as protein assay.
The target of the next data set is Phosphodiesterase 4 (Homo sapiens, UniProt P27815+Q08499+Q07343+Q08493). Put plainly: Inhibition of PDE4 (unknown origin) using [3H]cAMP or [3H]cGMP as substrate measured after 30 mins by liquid scintillation counting method. The data set is classed as protein assay.
For data set [2], the target named is cGMP-specific 3',5'-cyclic phosphodiesterase (Homo sapiens, UniProt O76074). Description: Inhibition of PDE5 (unknown origin) using [3H]cAMP or [3H]cGMP as substrate measured after 30 mins by liquid scintillation counting method.
For data set [3], the target named is High affinity cGMP-specific 3',5'-cyclic phosphodiesterase 9A (Homo sapiens, UniProt O76083). Description: Inhibition of PDE9 (unknown origin) using [3H]cAMP or [3H]cGMP as substrate measured after 30 mins by liquid scintillation counting method.
Data set [4] deals with cAMP and cAMP-inhibited cGMP 3',5'-cyclic phosphodiesterase 10A (Homo sapiens, UniProt Q9Y233). Description: Inhibition of PDE10 (unknown origin) using [3H]cAMP or [3H]cGMP as substrate measured after 30 mins by liquid scintillation counting method.
A short description of data set [5]: Toxicity in ICR mouse assessed as effect on locomotory activity at 0.5 to 2 mg/kg, ig administered as single dose via gavage measured for 10 mins. Particulars: in vivo, po. The class given is organism-based. In a few lines:
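Locomotor activity test in chronically stressed mice; locomotion counts recorded 10 minutes after a single oral treatment. Mean ± SEM, n = 6.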

Data set [6] is described as follows: Half life in ICR mouse at 2 mg/kg, po by LC-MS/MS analysis. The data set is classed as ADME, organism-based. Particulars: in vivo.
Data set [7] is described as follows: Tmax in ICR mouse at 2 mg/kg, po by LC-MS/MS analysis. The class given is ADME, organism-based. Particulars: in vivo.
Data set [8] in a line: Cmax in ICR mouse at 2 mg/kg, po by LC-MS/MS analysis. The class given is ADME, organism-based. Details: dose 2 mg/kg, route oral. The settings on record: in vivo.
A short description of data set [9]: AUC (0 to infinity) in ICR mouse at 2 mg/kg, po by LC-MS/MS analysis. The class given is ADME, organism-based. Details: dose 2 mg/kg, time infinity, route oral. Particulars: in vivo.
A short description of data set [10]: Ratio of drug level in ICR mouse brain to plasma at 2 mg/kg, po measured after 0.5 hrs by LC-MS/MS analysis. The class given is ADME, organism-based. Particulars: brain and plasma, read-out: BPR. The method in brief: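 Oral dose of 2 mg/kg in mice. Brain and plasma drug levels taken at 0.5 h after oral administration, and expressed as brain-to-plasma ratio.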

In data set [11] the test system is Mus musculus. Put plainly: Anxiolytic activity in ICR mouse model of chronic stress-induced cognitive impairment assessed as increase in time spent in open arms at 2 mg/kg, ip measured for 5 mins test period by elevated plus maze test. The class given is functional, organism-based.
The species named for data set [12] is Mus musculus. Description: Inhibition of PDE2 in mouse HT22 cells assessed as suppression of corticosterone-induced decrease in cGMP level at 1 uM after 24 hrs by ELISA. The data set is classed as cell-based. In a few lines:
(§1)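 Corticosterone at 100 μM applied to HT-22 cells for 30 min, followed by compound for 24 h. Intracellular cGMP and cAMP levels measured. Mean ± SEM, n = 6; compared with vehicle-treated corticosterone group.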
(In an ELISA, binding on a coated surface is turned into a signal by an enzyme label.)

The species named for data set [13] is Mus musculus. Description: Inhibition of PDE2 in mouse HT22 cells assessed as suppression of corticosterone-induced decrease in cAMP level at 1 uM after 24 hrs by ELISA. The class given is cell-based. The method in brief: as §1
Background: Changes in cAMP serve as a functional read-out for many G protein-coupled receptors.

Data set [14] has as its system Mus musculus. Description: Anxiolytic activity in ICR mouse model of chronic stress-induced cognitive impairment assessed as increase in time spent in open arms at 0.5 mg/kg, ip measured for 5 mins test period by elevated plus maze test. The class given is functional, organism-based. In a few lines: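 Chronically stressed mice given the reference drug at 0.5 mg/kg i.p., then tested in the elevated plus-maze for open-arm measures. Mean ± SEM, n = 6, versus vehicle-treated stressed group.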

Active and inactive are the calls of the source.

The IC50 is the concentration at which inhibition is half-maximal. A lower IC50 goes with greater potency. The half-life is the time needed for the level to fall by half in the phase considered. A low value points to fast loss. Usually Tmax stands for the time from dosing to the highest level. The term Cmax denotes the highest concentration seen after dosing. Broadly, the AUC(0-inf) is total exposure, with the tail of the curve extrapolated. Low readings indicate less exposure, high ones more exposure.

cGMP-dependent 3',5'-cyclic phosphodiesterase, sequence (O00408 whole entry): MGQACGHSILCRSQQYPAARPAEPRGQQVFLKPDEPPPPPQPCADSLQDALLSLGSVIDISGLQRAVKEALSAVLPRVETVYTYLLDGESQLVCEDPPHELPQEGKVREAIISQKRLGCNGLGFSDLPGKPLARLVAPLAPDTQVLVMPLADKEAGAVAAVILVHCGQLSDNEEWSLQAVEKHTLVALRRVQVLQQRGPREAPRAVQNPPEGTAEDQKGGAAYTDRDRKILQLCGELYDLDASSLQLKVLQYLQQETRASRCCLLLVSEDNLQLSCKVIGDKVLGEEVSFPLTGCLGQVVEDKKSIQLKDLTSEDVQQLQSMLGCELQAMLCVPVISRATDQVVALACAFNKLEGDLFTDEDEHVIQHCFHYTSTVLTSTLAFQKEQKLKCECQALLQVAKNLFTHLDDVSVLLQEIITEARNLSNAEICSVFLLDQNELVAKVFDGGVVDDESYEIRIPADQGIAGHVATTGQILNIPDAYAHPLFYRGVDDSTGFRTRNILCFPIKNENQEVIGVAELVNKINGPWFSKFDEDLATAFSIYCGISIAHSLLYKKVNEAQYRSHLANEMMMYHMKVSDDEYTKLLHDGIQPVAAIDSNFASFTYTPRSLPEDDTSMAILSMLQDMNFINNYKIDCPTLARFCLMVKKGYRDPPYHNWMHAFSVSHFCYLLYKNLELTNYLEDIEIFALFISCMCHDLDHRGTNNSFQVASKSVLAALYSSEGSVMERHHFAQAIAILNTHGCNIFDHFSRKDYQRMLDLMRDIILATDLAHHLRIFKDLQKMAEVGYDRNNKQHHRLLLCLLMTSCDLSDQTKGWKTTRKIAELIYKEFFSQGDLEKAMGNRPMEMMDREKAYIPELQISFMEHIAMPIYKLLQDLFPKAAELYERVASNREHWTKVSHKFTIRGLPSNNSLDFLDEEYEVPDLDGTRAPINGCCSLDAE
High affinity cGMP-specific 3',5'-cyclic phosphodiesterase 9A, sequence (O76083 whole entry): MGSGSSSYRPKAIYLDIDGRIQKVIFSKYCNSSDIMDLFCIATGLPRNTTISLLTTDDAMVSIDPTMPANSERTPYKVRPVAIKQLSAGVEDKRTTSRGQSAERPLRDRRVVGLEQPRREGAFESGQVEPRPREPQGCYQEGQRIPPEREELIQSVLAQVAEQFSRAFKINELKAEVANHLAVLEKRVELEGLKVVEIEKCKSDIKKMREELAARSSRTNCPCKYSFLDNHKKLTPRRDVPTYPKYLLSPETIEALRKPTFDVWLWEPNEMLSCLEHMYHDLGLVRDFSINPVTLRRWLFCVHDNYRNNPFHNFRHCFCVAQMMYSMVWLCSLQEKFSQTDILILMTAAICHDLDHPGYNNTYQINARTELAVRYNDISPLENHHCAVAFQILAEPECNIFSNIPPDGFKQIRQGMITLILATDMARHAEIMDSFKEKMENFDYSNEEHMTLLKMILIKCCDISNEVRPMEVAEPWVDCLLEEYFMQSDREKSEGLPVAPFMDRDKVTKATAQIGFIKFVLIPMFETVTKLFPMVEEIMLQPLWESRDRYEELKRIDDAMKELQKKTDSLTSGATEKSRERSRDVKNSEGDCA
cAMP and cAMP-inhibited cGMP 3',5'-cyclic phosphodiesterase 10A, sequence (Q9Y233 whole entry): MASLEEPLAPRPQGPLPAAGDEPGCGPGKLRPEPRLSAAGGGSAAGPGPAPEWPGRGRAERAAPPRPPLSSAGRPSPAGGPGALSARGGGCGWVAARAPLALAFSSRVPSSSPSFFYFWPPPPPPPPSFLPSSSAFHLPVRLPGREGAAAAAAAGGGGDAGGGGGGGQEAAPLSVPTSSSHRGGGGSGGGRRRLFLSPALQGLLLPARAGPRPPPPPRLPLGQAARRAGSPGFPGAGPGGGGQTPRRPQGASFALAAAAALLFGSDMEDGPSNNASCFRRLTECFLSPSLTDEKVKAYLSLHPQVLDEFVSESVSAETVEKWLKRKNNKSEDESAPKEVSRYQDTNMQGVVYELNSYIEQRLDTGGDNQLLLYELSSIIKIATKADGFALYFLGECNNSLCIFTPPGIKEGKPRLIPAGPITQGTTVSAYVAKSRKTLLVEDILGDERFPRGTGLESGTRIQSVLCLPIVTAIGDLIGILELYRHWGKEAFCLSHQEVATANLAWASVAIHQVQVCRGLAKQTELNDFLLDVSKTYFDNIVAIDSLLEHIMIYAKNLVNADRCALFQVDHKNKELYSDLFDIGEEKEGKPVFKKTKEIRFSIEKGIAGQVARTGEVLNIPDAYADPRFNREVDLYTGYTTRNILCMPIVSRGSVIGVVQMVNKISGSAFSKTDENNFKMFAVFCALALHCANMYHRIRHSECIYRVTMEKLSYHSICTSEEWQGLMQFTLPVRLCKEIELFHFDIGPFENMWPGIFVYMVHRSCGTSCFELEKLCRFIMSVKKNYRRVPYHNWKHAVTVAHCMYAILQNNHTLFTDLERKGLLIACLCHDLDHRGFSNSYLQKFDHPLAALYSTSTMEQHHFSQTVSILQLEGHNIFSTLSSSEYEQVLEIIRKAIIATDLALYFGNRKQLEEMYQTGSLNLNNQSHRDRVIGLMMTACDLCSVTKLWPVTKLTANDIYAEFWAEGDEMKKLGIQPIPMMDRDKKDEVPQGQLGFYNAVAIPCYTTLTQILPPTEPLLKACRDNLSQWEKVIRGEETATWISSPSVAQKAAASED

In data set [1], `CCCCCCn1cnc2c(=O)[nH]c(Cc3ccc(OCc4ccccc4)cc3)nc21` came in with an IC50 of 3.91 µM.

`O=c1[nH]c(Cc2ccccc2)nc2c1ncn2CCc1ccccc1` displayed an IC50 in data set [1] of 7.27 µM.

Molecule `CCCCC(CC)Cn1cnc2c(=O)[nH]c(Cc3ccccc3)nc21` (stereo unspecified) displayed an IC50 in data set [1] of 1.24 µM.

`CC(c1cccc2ccccc12)N1C=NC2C(=O)NC(Cc3ccccc3)=NC21` (stereo unspecified) returned an IC50 in [1] of 0.57 µM.

As to `COc1ccc(CCn2cnc3c(=O)[nH]c(Cc4ccccc4)nc32)cc1OC`, the IC50 in data set [1] was found to be 40.3 µM.

As for `CCCCCCn1cnc2c(=O)[nH]c(Cc3ccccc3)nc21`, the IC50 in [1] amounted to 5.94 µM.

Turning to `O=c1[nH]c(Cc2ccccc2)nc2c1ncn2Cc1ccc2ccccc2c1`, inhibition in [1] was half-maximal at 3.99 µM (IC50). This IC50 and that of the molecule before are within 1.5-fold of each other.

Take `CCCCC(CC)Cn1cnc2c(=O)[nH]c(Cc3ccc(OC)cc3)nc21` (stereo unspecified): the IC50 is 0.081 µM in data set [1]; greater than 500 µM against Phosphodiesterase 1; greater than 500 µM at Phosphodiesterase 4; greater than 500 µM in data set [2]; 32.3 µM in [3]; greater than 500 µM in data set [4]. In addition, the Activity result in [5] is “Non-Toxic”. Besides, in [6], the half-life is 84 min. The Tmax in [7] came out at 31.8 min. The molecule further displayed a Cmax in data set [8] of 511 ng/mL. Further, the AUC(0-inf) in data set [9] came to 646 ng·h/mL. In addition, the Kp at 0.5 h in data set [10] is 0.56.

In [1], `COc1ccc(CCn2cnc3c(=O)[nH]c(Cc4ccc(OCc5ccccc5)cc4)nc32)cc1OC` returned an IC50 greater than 50 µM.

Molecule `CCCCn1cnc2c(=O)[nH]c(Cc3ccc(OC)cc3)nc21` registered an IC50 in [1] of 1.94 µM.

As for `CCCCCCn1cnc2c(=O)[nH]c(Cc3ccc(OC)cc3)nc21`, in data set [1], the IC50 was 3.79 µM.

For the molecule `O=c1[nH]c(Cc2ccc(OCc3ccccc3)cc2)nc2c1ncn2CCc1ccccc1`, in [1], the IC50 turned out to be 5.8 µM.

For `CCCCCCCCn1cnc2c(=O)[nH]c(Cc3ccc(OCc4ccccc4)cc3)nc21`, half-maximal inhibition in data set [1] (IC50) required 2.63 µM.

In data set [1], `COc1cccc(CCn2cnc3c(=O)[nH]c(Cc4ccccc4)nc32)c1` registered an IC50 of 11 µM. Against the preceding molecule, the IC50 is about 4.2-fold higher.

Turning to `CCCCn1cnc2c(=O)[nH]c(Cc3ccc(OCc4ccccc4)cc3)nc21`, the IC50 in [1] came to 5.46 µM.

In [1], `O=c1[nH]c(Cc2ccccc2)nc2c1ncn2CCc1cccs1` had an IC50 of 17 µM.

For `CCCCC(CC)Cn1cnc2c(=O)[nH]c(Cc3ccc(OCc4ccccc4)cc3)nc21` (stereo unspecified), the IC50 in data set [1] was 0.072 µM; against Phosphodiesterase 1 it was greater than 500 µM; at Phosphodiesterase 4, greater than 500 µM; in [2], greater than 500 µM; in [3] it was 13.9 µM; in data set [4], greater than 500 µM.

With `CN1C(=O)CN=C(c2ccccc2)c2cc(Cl)ccc21`, the result in the data set with Mus musculus [11] was Active.

In the case of `COc1ccc(Cc2nc(O)c3c(C)nc([C@@H](CCCc4ccccc4)[C@@H](C)O)n3n2)cc1OC`, the inhibition entry in the data set filed under Mus musculus [12] and in the data set filed under Mus musculus [13] was “Active” each time. Moreover, the result in the data set on Mus musculus [14] was inactive.

Take `CCCCCCCCn1cnc2c(=O)[nH]c(Cc3ccccc3)nc21`: half-maximal inhibition in data set [1] (IC50) was put at 4.28 µM.

Turning to `CCCCn1cnc2c(=O)[nH]c(Cc3ccccc3)nc21`, in data set [1], the IC50 turned out to be 4.32 µM. This IC50 and that of the molecule before are within 1.5-fold of each other.

On to `CC(CCc1ccccc1)n1cnc2c(=O)[nH]c(Cc3ccccc3)nc21` (stereo unspecified), for which the IC50 in data set [1] came to 0.31 µM.

`O=c1[nH]c(Cc2ccccc2)nc2c1ncn2CCc1c[nH]c2ccccc12` displayed an IC50 in data set [1] greater than 50 µM.

For the origin of these results see ChEMBL document CHEMBL4371070, “Design, synthesis of novel purin-6-one derivatives as phosphodiesterase 2 (PDE2) inhibitors: The neuroprotective and anxiolytic-like effects” (Bioorg Med Chem Lett, 2019).
